Measurements taken from ChEMBL document CHEMBL1123964, “Potent, long-acting luteinizing hormone-releasing hormone antagonists containing new synthetic amino acids: N,N'-dialkyl-D-homoarginines” (J Med Chem, 1988).
Square brackets hold non-standard residues; d marks the D form. Peptide text beside a SMILES is read from it. d(hArg(Et2)) = CCN=C(NCC)NCCCC[C@@H](N)C(=O)O; dPhe(4-Cl) = N[C@H](Cc1ccc(Cl)cc1)C(=O)O; d2Nal = N[C@H](Cc1ccc2ccccc2c1)C(=O)O

Assays:
[1] = target: T1, Gonadotropin-releasing hormone receptor (Rattus norvegicus) (UniProt P30969); test: Antiovulatory activity on proestrus was measured by administering as a solution in 50% propylene glycol / 0.9% saline in rat; type: functional
T1 sequence (whole entry): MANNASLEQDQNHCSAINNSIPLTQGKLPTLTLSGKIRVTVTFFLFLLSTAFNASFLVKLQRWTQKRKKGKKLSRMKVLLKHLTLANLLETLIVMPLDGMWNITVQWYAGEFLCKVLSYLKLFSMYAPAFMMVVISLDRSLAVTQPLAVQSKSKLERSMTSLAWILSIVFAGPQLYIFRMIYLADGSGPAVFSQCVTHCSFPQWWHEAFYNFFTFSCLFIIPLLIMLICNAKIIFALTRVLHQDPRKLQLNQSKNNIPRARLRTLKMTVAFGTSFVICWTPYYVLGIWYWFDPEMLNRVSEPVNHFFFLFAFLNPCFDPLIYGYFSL

[2] = target: T1, Gonadotropin-releasing hormone receptor (Rattus norvegicus); test: Antiovulatory activity on diestrus II following administration as a solution in corn oil (24h earlier) in rat.; type: functional, organism-based
Summary of the method: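 Female rats with at least two normal 4-day cycles before the test cycle were selected. They received the analogue sc in corn oil at noon on diestrus II, 24 h before the proestrus dosing time. On the morning of expected estrus the oviducts were examined under a dissecting microscope, and freshly ovulated eggs were counted. ED50 was taken from percent ovulating versus log-dose, with 10 rats per dose group and usually three or more dose groups.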

Row | ED50 (ug injection-1) [1] | ED50 (ug injection-1) [2] | SMILES
1 | 0.4 |  | CCNC(=NCCCC[C@@H](NC(=O)[C@H](Cc1ccc(O)cc1)NC(=O)[C@H](CO)NC(=O)[C@@H](Cc1c[nH]c2ccccc12)NC(=O)[C@@H](Cc1ccc(F)cc1)NC(=O)[C@@H](Cc1ccc2ccccc2c1)NC(C)=O)C(=O)N[C@@H](CC(C)C)C(=O)N[C@@H](CCCN=C(N)N)C(=O)N1CCC[C@H]1C(=O)N[C@H](C)C(N)=O)NCC
2 | 0.6 | > 4 | CCNC(=NCCCC[C@@H](NC(=O)[C@H](Cc1ccc(O)cc1)NC(=O)[C@H](CO)NC(=O)[C@@H](Cc1cccnc1)NC(=O)[C@@H](Cc1ccc(Cl)cc1)NC(=O)[C@@H](Cc1ccc2ccccc2c1)NC(C)=O)C(=O)N[C@@H](CC(C)C)C(=O)N[C@@H](CCCN=C(N)N)C(=O)N1CCC[C@H]1C(=O)N[C@H](C)C(N)=O)NCC
3 | 7.5 |  | CCCNC(=NCCCC[C@@H](NC(=O)[C@H](Cc1ccc(O)cc1)NC(=O)[C@H](CO)NC(=O)[C@@H](Cc1ccc2ccccc2c1)NC(=O)[C@@H](Cc1ccc(F)cc1)NC(=O)[C@@H](Cc1ccc2ccccc2c1)NC(C)=O)C(=O)N[C@@H](CC(C)C)C(=O)N[C@@H](CCCN=C(N)N)C(=O)N1CCC[C@H]1C(=O)NCC(N)=O)NCCC
4 | 1.7 |  | CCNC(=NCCCC[C@@H](NC(=O)[C@H](Cc1ccc(O)cc1)NC(=O)[C@H](CO)NC(=O)[C@@H](Cc1ccncc1)NC(=O)[C@@H](Cc1ccc(Cl)cc1)NC(=O)[C@@H](Cc1ccc2ccccc2c1)NC(C)=O)C(=O)N[C@@H](CC(C)C)C(=O)N[C@@H](CCCN=C(N)N)C(=O)N1CCC[C@H]1C(=O)N[C@H](C)C(N)=O)NCC
5 | 0.5 | < 4 | CCNC(=NCCCC[C@@H](NC(=O)[C@H](Cc1ccc(O)cc1)NC(=O)[C@H](CO)NC(=O)[C@@H](Cc1c[nH]c2ccccc12)NC(=O)[C@@H](Cc1ccc(Cl)cc1)NC(=O)[C@@H](Cc1ccc2ccccc2c1)NC(C)=O)C(=O)N[C@@H](CC(C)C)C(=O)N[C@@H](CCCN=C(N)N)C(=O)N1CCC[C@H]1C(=O)N[C@H](C)C(N)=O)NCC (stereo in doubt; 25)
6 | 0.75 | 8 | CCNC(=NCCCC[C@@H](NC(=O)[C@H](Cc1ccc(O)cc1)NC(=O)[C@H](CO)NC(=O)[C@@H](Cc1c[nH]c2ccccc12)NC(=O)[C@@H](Cc1ccc(Cl)cc1)NC(=O)[C@@H](Cc1ccc2ccccc2c1)NC(C)=O)C(=O)N[C@@H](Cc1ccccc1)C(=O)N[C@@H](CCCN=C(N)N)C(=O)N1CCC[C@H]1C(=O)N[C@H](C)C(N)=O)NCC (Ac-[d2Nal][dPhe(4-Cl)][dW]SY[d(hArg(Et2))]FRP[dA]-NH2)
7 | 16 |  | CCCCCCNC(=NCCCC[C@@H](NC(=O)[C@H](Cc1ccc(O)cc1)NC(=O)[C@H](CO)NC(=O)[C@@H](Cc1c[nH]c2ccccc12)NC(=O)[C@@H](Cc1ccc(F)cc1)NC(=O)[C@@H](CO)NC(C)=O)C(=O)N[C@@H](CC(C)C)C(=O)N[C@@H](CCCN=C(N)N)C(=O)N1CCC[C@H]1C(=O)NCC(N)=O)NCCCCCC
8 | 11.5 |  | CCNC(=NCCCC[C@H](NC(=O)[C@H](CO)NC(=O)[C@@H](Cc1c[nH]c2ccccc12)NC(=O)[C@@H](Cc1ccc(Cl)cc1)NC(=O)[C@@H](Cc1ccc2ccccc2c1)NC(C)=O)C(=O)N[C@H](Cc1ccc(O)cc1)C(=O)N[C@@H](Cc1c[nH]c2ccccc12)C(=O)N[C@@H](CCCN=C(N)N)C(=O)N1CCC[C@H]1C(=O)N[C@H](C)C(N)=O)NCC
9 | > 16 |  | CCNC(=NCCCC[C@H](NC(=O)[C@H](CO)NC(=O)[C@@H](Cc1c[nH]c2ccccc12)NC(=O)[C@@H](Cc1ccc(Cl)cc1)NC(=O)[C@@H](CCCCN=C(NCC)NCC)NC(C)=O)C(=O)N[C@H](Cc1ccc(O)cc1)C(=O)N[C@@H](Cc1c[nH]c2ccccc12)C(=O)N[C@@H](CCCN=C(N)N)C(=O)N1CCC[C@H]1C(=O)N[C@H](C)C(N)=O)NCC
10 | 8 |  | CCNC(=NCCCC[C@@H](NC(C)=O)C(=O)N[C@H](Cc1ccc(Cl)cc1)C(=O)N[C@H](Cc1c[nH]c2ccccc12)C(=O)N[C@@H](CO)C(=O)N[C@@H](Cc1ccc(O)cc1)C(=O)N[C@H](Cc1ccc2ccccc2c1)C(=O)N[C@@H](CC(C)C)C(=O)N[C@@H](CCCN=C(N)N)C(=O)N1CCC[C@H]1C(=O)N[C@H](C)C(N)=O)NCC
11 | > 16 |  | CCCCCCNC(=NCCCC[C@@H](NC(=O)[C@H](Cc1ccc(O)cc1)NC(=O)[C@H](CCCN)NC(=O)[C@@H](Cc1c[nH]c2ccccc12)NC(=O)[C@@H](Cc1ccc(Cl)cc1)NC(=O)[C@@H](Cc1ccc(Cl)cc1)NC(C)=O)C(=O)N[C@@H](CC(C)C)C(=O)N[C@@H](CCCN=C(N)N)C(=O)N1CCC[C@H]1C(=O)N[C@H](C)C(N)=O)NCCCCCC
12 | > 2 |  | CC/N=C(\NCCCC[C@@H](NC(=O)[C@H](Cc1ccc(O)cc1)NC(=O)[C@H](CO)NC(=O)[C@@H](Cc1c[nH]c2ccccc12)NC(=O)[C@@H](Cc1ccc(Cl)cc1)NC(=O)[C@@H](Cc1ccc(Cl)cc1)NC(C)=O)C(=O)N[C@@H](CC(C)C)C(=O)N[C@@H](CCCN=C(N)N)C(=O)N1CCC[C@H]1C(=O)NCC(N)=O)NCCCN(C)C
13 | > 2 |  | CCNC(=NCCCC[C@@H](NC(=O)[C@H](Cc1ccc(O)cc1)NC(=O)[C@H](CO)NC(=O)[C@@H](Cc1c[nH]c2ccccc12)NC(=O)[C@@H](Cc1ccc(F)cc1)NC(=O)[C@@H](Cc1ccc2ccccc2c1)NC(C)=O)C(=O)N[C@@H](CC(C)C)C(=O)N[C@@H](CCCN=C(N)N)C(=O)N1CCC[C@H]1C(=O)NCC(N)=O)NCCCN(C)C
14 | 0.7 |  | CCNC(=NCCCC[C@@H](NC(=O)[C@H](Cc1ccc(O)cc1)NC(=O)[C@H](CO)NC(=O)[C@@H](Cc1cccnc1)NC(=O)[C@@H](Cc1ccc(F)cc1)NC(=O)[C@@H](Cc1ccc2ccccc2c1)NC(C)=O)C(=O)N[C@@H](CC(C)C)C(=O)N[C@@H](CCCN=C(N)N)C(=O)N1CCC[C@H]1C(=O)N[C@H](C)C(N)=O)NCC
15 | 5.5 |  | CCNC(=NCCCC[C@@H](NC(=O)[C@H](Cc1ccc(O)cc1)NC(=O)[C@H](CO)NC(=O)[C@@H](Cc1ccc2ccccc2c1)NC(=O)[C@@H](Cc1ccc(Cl)cc1)NC(=O)[C@@H](Cc1c[nH]c2ccccc12)NC(C)=O)C(=O)N[C@@H](CC(C)C)C(=O)N[C@@H](CCCN=C(N)N)C(=O)N1CCC[C@H]1C(=O)N[C@H](C)C(N)=O)NCC
16 | 1.7 |  | CCNC(=NCCCC[C@H](NC(=O)[C@H](CO)NC(=O)[C@@H](Cc1c[nH]c2ccccc12)NC(=O)[C@@H](Cc1ccc(Cl)cc1)NC(=O)[C@@H](Cc1ccc2ccccc2c1)NC(C)=O)C(=O)N[C@H](Cc1ccc(O)cc1)C(=O)N[C@@H](CC(C)C)C(=O)N[C@@H](CCCN=C(N)N)C(=O)N1CCC[C@H]1C(=O)N[C@H](C)C(N)=O)NCC
17 | 1.6 |  | CCNC(=NCCCC[C@H](NC(=O)[C@H](CO)NC(=O)[C@@H](Cc1c[nH]c2ccccc12)NC(=O)[C@@H](Cc1ccc(Cl)cc1)NC(=O)[C@@H](Cc1ccc2ccccc2c1)NC(C)=O)C(=O)N[C@H](Cc1ccc2ccccc2c1)C(=O)N[C@@H](CC(C)C)C(=O)N[C@@H](CCCN=C(N)N)C(=O)N1CCC[C@H]1C(=O)N[C@H](C)C(N)=O)NCC
18 | 1.2 |  | CCNC(=NCCCC[C@@H](NC(=O)[C@H](Cc1ccc(O)cc1)NC(=O)[C@H](CO)NC(=O)[C@@H](Cc1c[nH]c2ccccc12)NC(=O)[C@@H](Cc1ccc(Cl)cc1)NC(=O)[C@@H](Cc1ccc2ccccc2c1)NC(C)=O)C(=O)N[C@@H](Cc1c[nH]c2ccccc12)C(=O)N[C@@H](CCCN=C(N)N)C(=O)N1CCC[C@H]1C(=O)N[C@H](C)C(N)=O)NCC
